Source: PubChem (several laboratories)
Cav32 inh: blocks human Cav3.2 T-type calcium channel | O95180 | Cav3.2-expressing cells, Fluo-4 calcium fluorescence FDSS; stronger effect = lower value | B-score at 10 µM | hit rate 4% among 100,000 | AID 449739;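 active means single-dose well whose peak fluorescence ratio is a statistical outlier from its plate by either plate-standardised score or position-corrected B-score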
PostGolgi yeast: growth inhibition of a yeast mutant, post-Golgi transport screen. post-Golgi transport phenotypic cell assay. inhibition, % at 10 µM. hit rate 0.9% among 98,000;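 further: yeast cells grown in 1536-well plates; yeast grown about 18 h at 30C before absorbance read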
tolC growth inh: blocks growth of E. coli BW25113 tolC mutant; hit rate 2.2% among 65,000; OD615; AID 573; growth inhibition, % at 10 µM (by protocol);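 active means growth inhibition at or above a cutoff equal to the mean over every tested compound plus 3 SD, cut at about 60% in these data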;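 further: growth measured after 20 h incubation at 37 °C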
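Test system – E. coli BW25113 ΔtolC::kan, tolC deletion mutant strain · Detection – OD at 615 nm · Buffer or medium – LB with kanamycin 50 µg/mL · Times – 20 h compound exposure of bacteria at 37 °C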
E coli WT exp: blocks growth of wild type E. coli BW25113. growth inhibition, % at 100 µM. OD600 absorbance. hit rate 0.15% among 98,000. AID 710;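 active means growth inhibition above about 50% at one test dose, limit read from the data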;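 further: growth measured after 20 h incubation at 37 °C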
PostGolgi ctrl: growth of the yeast control strain, post-Golgi counter-screen; efflux-deficient yeast background strain, growth absorbance A615, 16 h; inhibition, % at 10 µM; hit rate 5% among 98,000; AID 738
* hit, by the source's call. The list is not random: actives were taken first. Their share in the collection is about 8.4%. Unless noted, no stated cut-off is given here; in the data, active means inhibition above about 30%; inactive means the rest.

For O=C(O)C1=C[C@H](c2cccs2)C[C@H](OCc2ccc(CO)cc2)O1 the results were Cav32 inh 0.34.
CCOc1ccc(C(=O)N2CCN(c3cccc(C)c3C)CC2)cc1 was read as Cav32 inh -3.7, PostGolgi yeast 17, tolC growth inh 82*, E coli WT exp 4 and PostGolgi ctrl 19.
For COc1cccc(-n2nnnc2SCC(=O)Nc2ccc(C(C)=O)cc2)c1 the results were Cav32 inh 0.11.
Screening COc1cc2c(C#N)c(N3CCN(c4ccccc4OC)CC3)nc(N)c2c(N)n1 returned Cav32 inh 0.81, PostGolgi yeast 17, tolC growth inh 19, E coli WT exp -1 and PostGolgi ctrl 36*.
For Cc1cccc(C(=O)O/N=C(\N)Cc2ccc([N+](=O)[O-])cc2)c1 the results were Cav32 inh -4.5*, PostGolgi yeast -3, E coli WT exp 15 and PostGolgi ctrl 15.
COC(=O)c1cc(OC)c(OC)cc1NC(=O)CC1CCCCC1 was read as Cav32 inh -1.1, PostGolgi yeast 2, tolC growth inh 14, E coli WT exp -2 and PostGolgi ctrl 42*.
Screening CCOC(=O)N/C(N)=N/c1nc2ccccc2s1 returned Cav32 inh 0.16, PostGolgi yeast -26, tolC growth inh 44, E coli WT exp 12 and PostGolgi ctrl 33*.
Cc1nn(C)c(C)c1NC(=O)CSc1nc(C2CC2)nc2c1cnn2-c1ccccc1 was read as Cav32 inh -0.63, PostGolgi yeast 30, E coli WT exp 2 and PostGolgi ctrl 0.
For Cc1ccc(C2CC(C(F)(F)F)n3ncc(C(N)=O)c3N2)cc1 (stereo not drawn) the results were Cav32 inh -0.044, PostGolgi yeast -4, tolC growth inh 9, E coli WT exp 1 and PostGolgi ctrl 6.
Cc1ccccc1N1CCN(C(=O)c2ccc(Oc3ccc(C(F)(F)F)cn3)cc2)CC1 was read as Cav32 inh -6*, PostGolgi yeast 11, E coli WT exp -19 and PostGolgi ctrl 28.
For O=[N+]([O-])c1cc(C(F)(F)F)ccc1N/N=C/c1cc2ccccc2nc1Cl the results were PostGolgi yeast 44*, E coli WT exp -13 and PostGolgi ctrl 12.
`CC(C)(C)C(=O)N=C1SC2CS(=O)(=O)CC2N1c1ccc2c(c1)OCO2` (stereo not drawn) gave Cav32 inh 0.15, PostGolgi yeast -10, tolC growth inh -6, E coli WT exp 3 and PostGolgi ctrl 1.
For CCN(C(=O)COc1cc(=O)n(CC)c2ccccc12)c1cccc(Cl)c1 the results were PostGolgi yeast -7, tolC growth inh 26, E coli WT exp -4 and PostGolgi ctrl 1.
For CCOc1cc(C)c(C(C)C)cc1S(=O)(=O)N1CC(C)OC(C)C1 (stereo not drawn) the results were Cav32 inh -2.6, PostGolgi yeast -5, tolC growth inh 68*, E coli WT exp 2 and PostGolgi ctrl 18.
For CC(=O)Nc1cc2c(cc1C(=O)c1ccc(C)cc1)OCCO2 the results were Cav32 inh -5.2*, PostGolgi yeast 1, tolC growth inh 8, E coli WT exp -2 and PostGolgi ctrl 5.
COCCn1c(SCC(=O)NCc2ccc3c(c2)OCO3)nnc1-c1c[nH]c2ccccc12 was read as Cav32 inh -1.3, PostGolgi yeast 6, tolC growth inh 6, E coli WT exp -5 and PostGolgi ctrl -11.
Cn1cccc1/C=N/n1c(-c2ccc(Cl)cc2Cl)n[nH]c1=S was read as Cav32 inh -0.98, PostGolgi yeast 4, E coli WT exp 5 and PostGolgi ctrl 43*.
COCCn1c(SCC(=O)c2[nH]c(C)c(C(C)=O)c2C)nc2ccccc21 was read as Cav32 inh 0.68, PostGolgi yeast 0, tolC growth inh 13, E coli WT exp 5 and PostGolgi ctrl 8.
`CCC(C)(C)NC(=O)C(c1ccc(OC)cc1)N(Cc1ccco1)C(=O)CCC(=O)Nc1cc(C)on1` (stereo not drawn) gave Cav32 inh -0.0063.
`CC(=O)Nc1sc2c(c1C(c1ccc(F)cc1)N1CCOCC1)CCCC2` (stereo not drawn) gave Cav32 inh -7.1*, PostGolgi yeast -3, E coli WT exp 5 and PostGolgi ctrl 19.
For Cc1cccc(C)c1-n1nnnc1S(=O)(=O)Cc1ccccc1Cl the results were Cav32 inh -0.89, PostGolgi yeast 25, tolC growth inh 50, E coli WT exp -19 and PostGolgi ctrl 8.
O=C(NO)c1ccc(C(=O)N(C2CCCCC2)C2CCCCC2)cc1 was read as Cav32 inh -0.52, PostGolgi yeast 102*, tolC growth inh 17, E coli WT exp 5 and PostGolgi ctrl 96*.
